Source: ChEMBL document CHEMBL1154093, “New azoles with potent antifungal activity: design, synthesis and molecular docking” (2009)
Values after ≈ are worked out from the molar mass of the structure shown. Active and inactive are the calls of the source. The calls are words filed in the database; no cut-off is given here.

Tests used:
[1] = system: Candida albicans; assay: Antifungal activity against multidrug-resistant Candida albicans after 24 hrs by serial dilution method; format: functional
Summary of the method: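 Broth serial dilution in 96-well plates per NCCLS recommendations; RPMI 1640 buffered with 0.165 M MOPS as medium. Compounds dissolved in DMSO, serially diluted in growth medium. Strains from ATCC or clinical isolates. Yeasts incubated at 35 °C, read at 24 h for Candida. MIC = lowest concentration giving turbidity at or below 80% inhibition versus growth control.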

[2] = system: Candida tropicalis; assay: Antifungal activity against Candida tropicalis after 24 hrs by serial dilution method; format: functional
Summary of the method: (§1)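 NCCLS broth microdilution in RPMI 1640 buffered with 0.165 M MOPS, with strains from ATCC or clinical isolates. Compounds were dissolved in DMSO and serially diluted in medium. Yeasts were incubated at 35 °C and read at 24 h for Candida or 72 h for C. neoformans. MIC was the lowest concentration giving ≥80% turbidity inhibition versus the growth control.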

[3] = system: Candida albicans; assay: Antifungal activity against Candida albicans after 24 hrs by serial dilution method; format: functional; summary of the method: as §1
[4] = system: Cryptococcus neoformans; assay: Antifungal activity against Cryptococcus neoformans after 72 hrs by serial dilution method; format: functional; summary of the method: as §1
[5] = system: Trichophyton rubrum; assay: Antifungal activity against Trichophyton rubrum after 7 days by serial dilution method; format: functional; settings: 168 h
Summary of the method: (§2)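 Dermatophytes (ATCC or clinical isolates) were tested by NCCLS serial dilution in RPMI 1640 with 0.165 M MOPS, incubated at 28 °C and read at 7 days. Compounds were taken up in DMSO and diluted in medium. MIC was the lowest concentration reducing turbidity by at least 80% relative to the drug-free growth control.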

[6] = system: Aspergillus fumigatus; assay: Antifungal activity against Aspergillus fumigatus after 7 days by serial dilution method; format: functional; settings: 168 h
Summary of the method: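 Filamentous fungus (ATCC or clinical isolate) was tested by NCCLS microdilution in MOPS-buffered (0.165 M) RPMI 1640. Compounds were dissolved in DMSO and serially diluted in medium, and growth was scored at 7 days. MIC was the lowest concentration producing ≥80% inhibition of turbidity compared with the untreated control.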

[7] = system: Nannizzia gypsea; assay: Antifungal activity against Microsporum gypseum after 7 days by serial dilution method; format: functional; settings: 168 h; summary of the method: as §2
[8] = system: Candida parapsilosis; assay: Antifungal activity against Candida parapsilosis after 24 hrs by serial dilution method; format: functional, organism-based; summary of the method: as §1

Row | Compound | MIC80 [1] | MIC80 [2] | MIC80 [3] | MIC80 [4] | MIC80 [5] | MIC80 [6] | MIC80 [7] | Activity [8]
1 | OC(CN1CCN(CCCOc2ccccc2)CC1)(Cn1cncn1)c1ccc(F)cc1F (racemic) | 64 µg/mL (≈ 140 µM) | 0.0625 µg/mL (≈ 0.137 µM) | 0.0156 µg/mL (≈ 0.0341 µM) | 1 µg/mL (≈ 2.19 µM) | 0.25 µg/mL (≈ 0.546 µM) | 32 µg/mL (≈ 69.9 µM) | 4 µg/mL (≈ 8.74 µM) | Active
2 | Nc1ccccc1OCCCN1CCN(CC(O)(Cn2cncn2)c2ccc(F)cc2F)CC1 (racemic) | 0.5 µg/mL (≈ 1.06 µM) | 0.25 µg/mL (≈ 0.529 µM) | 0.25 µg/mL (≈ 0.529 µM) | 4 µg/mL (≈ 8.46 µM) | 1 µg/mL (≈ 2.12 µM) | 64 µg/mL (≈ 135 µM) | 16 µg/mL (≈ 33.9 µM) | Active
3 | OC(CN1CCN(CCCOc2cccc(Br)c2)CC1)(Cn1cncn1)c1ccc(F)cc1F (racemic) | 16 µg/mL (≈ 29.8 µM) | 0.0156 µg/mL (≈ 0.0291 µM) | 0.0156 µg/mL (≈ 0.0291 µM) | 0.25 µg/mL (≈ 0.466 µM) | 0.0625 µg/mL (≈ 0.117 µM) | 4 µg/mL (≈ 7.46 µM) | 0.25 µg/mL (≈ 0.466 µM) | Active
4 | O=[N+]([O-])c1cccc(OCCCN2CCN(CC(O)(Cn3cncn3)c3ccc(F)cc3F)CC2)c1 (racemic) | 0.25 µg/mL (≈ 0.497 µM) | 0.0156 µg/mL (≈ 0.031 µM) | 0.0625 µg/mL (≈ 0.124 µM) | 0.25 µg/mL (≈ 0.497 µM) | 0.0625 µg/mL (≈ 0.124 µM) | 32 µg/mL (≈ 63.7 µM) | 0.25 µg/mL (≈ 0.497 µM) | Active
5 | OC(CN1CCN(CCCCCOc2ccccc2)CC1)(Cn1cncn1)c1ccc(F)cc1F (racemic) | 4 µg/mL (≈ 8.24 µM) | 0.0625 µg/mL (≈ 0.129 µM) | 0.0625 µg/mL (≈ 0.129 µM) | 1 µg/mL (≈ 2.06 µM) | 0.25 µg/mL (≈ 0.515 µM) | 32 µg/mL (≈ 65.9 µM) | 4 µg/mL (≈ 8.24 µM) | Active
6 | CC(C)(C)c1ccc(OCCCN2CCN(CC(O)(Cn3cncn3)c3ccc(F)cc3F)CC2)cc1 (racemic) | 0.125 µg/mL (≈ 0.243 µM) | 0.0156 µg/mL (≈ 0.0304 µM) | 0.0156 µg/mL (≈ 0.0304 µM) | 0.0625 µg/mL (≈ 0.122 µM) | 0.0156 µg/mL (≈ 0.0304 µM) | 2 µg/mL (≈ 3.89 µM) | 0.0625 µg/mL (≈ 0.122 µM) | Active
7 | Nc1ccc(OCCCN2CCN(CC(O)(Cn3cncn3)c3ccc(F)cc3F)CC2)cc1 (racemic) | 0.25 µg/mL (≈ 0.529 µM) | 1 µg/mL (≈ 2.12 µM) | 0.25 µg/mL (≈ 0.529 µM) | 4 µg/mL (≈ 8.46 µM) | 4 µg/mL (≈ 8.46 µM) | 64 µg/mL (≈ 135 µM) | 16 µg/mL (≈ 33.9 µM) | Active
8 | O=C(Nc1ccc(OCCCN2CCN(CC(O)(Cn3cncn3)c3ccc(F)cc3F)CC2)cc1)c1ccccc1 (racemic) | 0.5 µg/mL (≈ 0.867 µM) | 1 µg/mL (≈ 1.73 µM) | 0.25 µg/mL (≈ 0.434 µM) | 16 µg/mL (≈ 27.7 µM) | 16 µg/mL (≈ 27.7 µM) | > 64 µg/mL | 64 µg/mL (≈ 111 µM) | Active
9 | OC(CN1CCN(CCCOc2ccc(Br)cc2)CC1)(Cn1cncn1)c1ccc(F)cc1F (racemic) | 0.25 µg/mL (≈ 0.466 µM) | 0.0156 µg/mL (≈ 0.0291 µM) | 0.0156 µg/mL (≈ 0.0291 µM) | 0.25 µg/mL (≈ 0.466 µM) | 0.0625 µg/mL (≈ 0.117 µM) | 1 µg/mL (≈ 1.86 µM) | 0.25 µg/mL (≈ 0.466 µM) | Active
10 | O=[N+]([O-])c1ccc(OCCCN2CCN(CC(O)(Cn3cncn3)c3ccc(F)cc3F)CC2)cc1 (racemic) | 0.125 µg/mL (≈ 0.249 µM) | 0.0625 µg/mL (≈ 0.124 µM) | 0.0625 µg/mL (≈ 0.124 µM) | 0.25 µg/mL (≈ 0.497 µM) | 0.0625 µg/mL (≈ 0.124 µM) | 32 µg/mL (≈ 63.7 µM) | 1 µg/mL (≈ 1.99 µM) | Active
11 | OC(CN1CCN(CCCOc2ccccc2Cl)CC1)(Cn1cncn1)c1ccc(F)cc1F (racemic) | 16 µg/mL (≈ 32.5 µM) | 0.0625 µg/mL (≈ 0.127 µM) | 0.0625 µg/mL (≈ 0.127 µM) | 1 µg/mL (≈ 2.03 µM) | 0.25 µg/mL (≈ 0.508 µM) | 32 µg/mL (≈ 65 µM) | 1 µg/mL (≈ 2.03 µM) | Active
12 | OC(CN1CCN(CCCOc2ccc(OCc3ccccc3)cc2)CC1)(Cn1cncn1)c1ccc(F)cc1F (racemic) | 32 µg/mL (≈ 56.8 µM) | 0.0625 µg/mL (≈ 0.111 µM) | 0.0625 µg/mL (≈ 0.111 µM) | 0.25 µg/mL (≈ 0.444 µM) | 0.0625 µg/mL (≈ 0.111 µM) | 2 µg/mL (≈ 3.55 µM) | 0.0625 µg/mL (≈ 0.111 µM) | Active
